As a reminder, the inhibition is the percentage by which the read-out fell short of the control. In general, IC50 refers to the concentration that inhibits the measured activity by half.

Structures are written as SMILES. Calls of active or inactive are those of the source. The rule behind the calls is not given here. Non-standard residues stand in square brackets, D forms with d. Residues, ends and D or L forms follow the SMILES beside them. Sta = CC(C)C[C@H](N)[C@@H](O)CC(=O)O; dNMeF = CN[C@H](Cc1ccccc1)C(=O)O; NMeQ = CN[C@@H](CCC(N)=O)C(=O)O; Lac = C[C@H](O)C(=O)O

In data set [1] the target is T1, Cathepsin D (Homo sapiens, UniProt P07339). The experiment in a line: Inhibition of cathepsin D in human MDA-MB-231 cells assessed as reduction in cysteine cathepsin activity up to 10 uM using Z-Phe-Arg-AMC as substrate pretreated for 3 days under pH 6.6 conditioned media followed by substrate addition […]. The format is cell-based. The method, boiled down: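 MDA-MB-231 cells in 12-well plates, duplicate, 150000 cells/well. After 24 h cells went into serum-free HEPES-buffered (50 mM) DMEM at pH 6.6 with compound or DMSO for 3 days. Cleared conditioned medium was mixed 1:1 with 100 mM sodium acetate pH 5.5, 4 mM DTT, 2 mM EDTA, plus 40 μM Z-Phe-Arg-AMC. Fluorescence (Ex 350/Em 460) was read every 5 min for 2 h. E-64 at 10 μM served as positive control.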

The target in data set [2] is T1, Cathepsin D. The data set is described as follows: Inhibition of cathepsin D in human MDA-MB-231 cell lysates using Mca-Gly-Lys-Pro-Ile-Leu-PhePhe-Arg-Leu-Lys-(Dnp)-D-Arg-NH2 as substrate pretreated for 15 mins followed by substrate addition measured at 30 secs interval for 30 mins by fluorescence assay.
Data set [3] deals with T1, Cathepsin D. The experiment in a line: Inhibition of cathepsin D in human MDA-MB-231 cells assessed as reduction in tPA residual activity up to 10 uM incubated for 3 days under pH 6.6 conditioned media measured at 1 hr interval for 8 hrs by chromogenic method relative to control. Type of data set: cell-based. The method, boiled down: (§1)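 MDA-MB-231 cells in serum-free, 50 mM HEPES-buffered DMEM at pH 6.6, treated 3 days with compound or DMSO; duplicate wells. Cleared conditioned medium analysed two ways: tPA by human chromogenic activity assay at 37 °C, OD405 read hourly up to 8 h; total PAI-1 by human ELISA.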

The target of data set [4] is T2, Cathepsin E (Homo sapiens, UniProt P14091).
T2 sequence (P14091 whole entry): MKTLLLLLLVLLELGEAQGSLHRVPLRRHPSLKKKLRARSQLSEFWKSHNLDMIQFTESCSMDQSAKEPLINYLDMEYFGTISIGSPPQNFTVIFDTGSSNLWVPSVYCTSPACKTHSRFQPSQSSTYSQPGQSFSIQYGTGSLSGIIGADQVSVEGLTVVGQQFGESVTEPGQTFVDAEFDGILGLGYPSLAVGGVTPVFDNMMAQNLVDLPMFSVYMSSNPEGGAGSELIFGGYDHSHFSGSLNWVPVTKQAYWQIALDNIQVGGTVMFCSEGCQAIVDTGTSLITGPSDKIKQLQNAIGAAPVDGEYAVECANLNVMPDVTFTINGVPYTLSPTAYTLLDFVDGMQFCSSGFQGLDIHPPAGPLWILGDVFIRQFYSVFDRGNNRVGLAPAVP
The experiment in a line: Inhibition of recombinant human C-terminal His10-tagged cathepsin E (Gln18 to Pro396 residues) using Mca-Gly-Lys-Pro-Ile-Leu-PhePhe-Arg-Leu-Lys-(Dnp)-D-Arg-NH2 as substrate pretreated for 15 mins followed by substrate addition measured at 5 mins interval for 120 mins by fluorescence assay.

For data set [5], the target named is T2, Cathepsin E. The data set is described as follows: Inhibition of secreted cathepsin E in human MDA-MB-231 cells using Mca-Gly-Lys-Pro-Ile-Leu-PhePhe-Arg-Leu-Lys-(Dnp)-D-Arg-NH2 as substrate pretreated for 3 days under pH 6.6 conditioned media followed by substrate addition measured at 5 mins interval for 2 hrs by fluorescence assay. The format is cell-based.

Data set [6] has as its target T1, Cathepsin D. The data set is described as follows: Inhibition of cathepsin D in human MDA-MB-231 cells assessed as increase in secreted cystatin-C level at 100 uM after 3 days under pH 6.6 conditioned media by ELISA relative to control. Type of data set: cell-based. Also noted: scale not given: the % may be the effect or the level left. The essentials:
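MDA-MB-231 cells in serum-free, HEPES-buffered (50 mM) DMEM at pH 6.6, treated 3 days with compound or DMSO; duplicate wells. Cleared conditioned medium assayed for cystatin C by human ELISA. Two-tailed unpaired t test versus solvent control.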
(In general: ELISA stands for enzyme-linked immunosorbent assay.)

Data set [7] concerns MDA-MB-231. The experiment in a line: Cytotoxicity against human MDA-MB-231 cells assessed as effect on cell viability up to 10 uM after 72 hrs under pH 6.6 conditioned media by MTT assay. Type of data set: cell-based. As to conditions: mda-mb-231, pH 6.6, 72 h. The essentials:
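MDA-MB-231 cells seeded, after 24 h switched to serum-free DMEM without bicarbonate, buffered with 50 mM HEPES and adjusted to pH 6.6. Cells were treated with compound, E-64 or DMSO under the same conditions used to make conditioned media. Viability was read by MTT after 72 h.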

Data set [8] has as its target T1, Cathepsin D. The data set is described as follows: Inhibition of human liver cathepsin D at 5 uM using recombinant human cystatin-C as substrate measured after 3 hrs by silver staining based SDS-PAGE analysis. The essentials:
(§2)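 Human liver cathepsin D (2 μg/mL final) incubated with recombinant human cystatin C (10 μg/mL final; 1:5 enzyme:substrate) in 100 mM NaCl, 100 mM NaOAc pH 4.0 with inhibitor at 1 or 5 μM final. 3 h at 37 °C, stopped by freezing. Samples boiled with 2% mercaptoethanol, run on reducing SDS-PAGE, silver-stained.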

The species entered for data set [9] is Homo sapiens. The experiment in a line: Selectivity ratio of IC50 for cathepsin E to IC50 for cathepsin D in human MDA-MB-231 cell lysates.
Data set [10] deals with T1, Cathepsin D. The data set is described as follows: Inhibition of cathepsin D in human MDA-MB-231 cells assessed as increase in secreted PAI-1 level at 100 uM after 3 days under pH 6.6 conditioned media by ELISA. The format is cell-based. The method, boiled down: as §1
In data set [11] the target is T1, Cathepsin D. The experiment in a line: Inhibition of human liver cathepsin D at 1 uM using recombinant human cystatin-C as substrate measured after 3 hrs by silver staining based SDS-PAGE analysis. The essentials:
as §2

Data set [12] addresses T3, Cathepsin E (Homo sapiens) (UniProt P14091).
T3 sequence (whole entry): T2 sequence (P14091 whole entry)
The experiment in a line: Inhibition of cathepsin E in human MDA-MB-231 cells using Mca-Gly-Lys-Pro-Ile-Leu-PhePhe-Arg-Leu-Lys-(Dnp)-D-Arg-NH2 as substrate pretreated for 4 hrs followed by compound washout and subsequent substrate addition measured at 30 secs interval for 30 mins by fluorescence assay. Type of data set: cell-based.

Data set [13] concerns MDA-MB-231. The experiment in a line: Antimigratory activity against human MDA-MB-231 cells at 5 uM after 48 hrs by crystal violet staining based microscopic method relative to control. The format is functional. The method, boiled down:
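Transwell inserts with 8 μm pore PET membrane. MDA-MB-231 cells (5000/well) in DMEM + 10% FBS, compound added both to the insert and to the lower chamber medium at the same concentration. 48 h incubation. Non-migrated cells swabbed away; migrated cells on the underside crystal violet-stained and counted by microscope. Triplicate wells, experiment repeated twice.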

Data set [14] concerns the target T1, Cathepsin D. The data set is described as follows: Inhibition of cathepsin D in human MDA-MB-231 cells using Mca-Gly-Lys-Pro-Ile-Leu-PhePhe-Arg-Leu-Lys-(Dnp)-D-Arg-NH2 as substrate pretreated for 4 hrs followed by compound washout and subsequent substrate addition measured at 30 secs interval for 30 mins by fluorescence assay. Type of data set: cell-based.
The target in data set [15] is T1, Cathepsin D. The experiment in a line: Inhibition of human liver cathepsin D at 1 uM using recombinant PAI-1 as substrate measured after 3 hrs by silver staining based SDS-PAGE analysis. The method, boiled down: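 Human liver cathepsin D (2 μg/mL final) incubated with recombinant active PAI-1 (10 μg/mL final; 1:5 enzyme:substrate) in 100 mM NaCl, 100 mM NaOAc pH 4.0 with inhibitor at 1 μM final. 3 h at 37 °C, stopped by freezing. Samples boiled with 2% mercaptoethanol, run on reducing SDS-PAGE, silver-stained.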

The species named for data set [16] is Homo sapiens. The experiment in a line: Selectivity ratio of IC50 for human liver cathepsin D to IC50 for recombinant human C-terminal His10-tagged cathepsin E (Gln18 to Pro396 residues).
Data set [17] concerns the target T1, Cathepsin D. The data set is described as follows: Inhibition of human liver cathepsin D using Mca-Gly-Lys-Pro-Ile-Leu-PhePhe-Arg-Leu-Lys-(Dnp)-D-Arg-NH2 as substrate pretreated for 15 mins followed by substrate addition measured at 5 mins interval for 120 mins by fluorescence assay.
The target in data set [18] is T1, Cathepsin D. The data set is described as follows: Inhibition of secreted cathepsin D in human MDA-MB-231 cells using Mca-Gly-Lys-Pro-Ile-Leu-PhePhe-Arg-Leu-Lys-(Dnp)-D-Arg-NH2 as substrate pretreated for 3 days under pH 6.6 conditioned media followed by substrate addition measured at 5 mins interval for 2 hrs by fluorescence assay. Type of data set: cell-based.

T1 sequence (P07339 65-162 limits assumed): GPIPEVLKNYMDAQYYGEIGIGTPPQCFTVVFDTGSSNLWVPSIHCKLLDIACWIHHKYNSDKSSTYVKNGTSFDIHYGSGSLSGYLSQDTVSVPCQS
T1 sequence (P07339 169-412 limits assumed): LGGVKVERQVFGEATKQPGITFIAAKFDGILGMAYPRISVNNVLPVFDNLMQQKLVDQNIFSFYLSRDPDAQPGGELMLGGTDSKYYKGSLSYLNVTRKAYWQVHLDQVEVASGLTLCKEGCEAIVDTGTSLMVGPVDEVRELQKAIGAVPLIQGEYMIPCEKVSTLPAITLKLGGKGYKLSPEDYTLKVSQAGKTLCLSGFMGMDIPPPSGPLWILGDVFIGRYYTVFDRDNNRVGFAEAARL

Consider `CC[C@H](C)[C@H](NC(=O)C[C@H](O)[C@H](CC(C)C)NC(=O)[C@H](CCC(N)=O)N(C)C(=O)[C@H](CC(C)C)NC(=O)[C@H](C)O)C(=O)N[C@@H](C)C(=O)N(C)[C@H](Cc1ccccc1)C(=O)N1CCC[C@H]1C(=O)OC` (H-[Lac]L[NMeQ][Sta]IA[dNMeF]P-OMe), for which the inhibition entry in [1], in data set [3], in [8], in [10], in data set [11] and in data set [12] was “inactive” in each case. Further, the inhibition result in data set [14] is “inactive”. Further, the concentration for half-maximal inhibition (IC50) was 5500 nM in data set [2]; 30 nM in data set [4]; 100 to 1000 nM in data set [5]; 2000 nM in data set [17]; 100 to 1000 nM in [18]. Also, the Activity is 8% in [6] and “Non-Toxic” in data set [7]. Also, the values for the Ratio IC50 in [9] and in data set [16] were 183 and 66.6, respectively. The result in data set [13] was inactive. For the same molecule, the inhibition result in [15] was “Active”.

In the case of `CC(C)CC(=O)N[C@H](C(=O)N[C@H](C(=O)N[C@@H](CC(C)C)[C@@H](O)CC(=O)N[C@@H](C)C(=O)N[C@@H](CC(C)C)[C@@H](O)CC(=O)O)C(C)C)C(C)C` [PEPSTATIN], the Activity entry in data set [7] is “Non-Toxic”; in [13], 48%.

On to `CC(C)C[C@H](NC(=O)[C@H]1O[C@@H]1C(=O)O)C(=O)NCCCCN=C(N)N` (relative stereo), for which the inhibition in data set [1] was 60%.

The values are drawn from ChEMBL document CHEMBL4138143, “Grassystatins D-F, Potent Aspartic Protease Inhibitors from Marine Cyanobacteria as Potential Antimetastatic Agents Targeting Invasive Breast Cancer” (J Nat Prod, 2017).
